Experimental findings from ChEMBL document CHEMBL4261631, “Synthetic thiosemicarbazones as a new class of Mycobacterium tuberculosis protein tyrosine phosphatase A inhibitors” (Bioorg Med Chem, 2018) are described below.

Assay [1] deals with T1, Tyrosine-protein phosphatase non-receptor type 22 (Homo sapiens, UniProt Q9Y2R2).
T1 sequence (Q9Y2R2 whole entry): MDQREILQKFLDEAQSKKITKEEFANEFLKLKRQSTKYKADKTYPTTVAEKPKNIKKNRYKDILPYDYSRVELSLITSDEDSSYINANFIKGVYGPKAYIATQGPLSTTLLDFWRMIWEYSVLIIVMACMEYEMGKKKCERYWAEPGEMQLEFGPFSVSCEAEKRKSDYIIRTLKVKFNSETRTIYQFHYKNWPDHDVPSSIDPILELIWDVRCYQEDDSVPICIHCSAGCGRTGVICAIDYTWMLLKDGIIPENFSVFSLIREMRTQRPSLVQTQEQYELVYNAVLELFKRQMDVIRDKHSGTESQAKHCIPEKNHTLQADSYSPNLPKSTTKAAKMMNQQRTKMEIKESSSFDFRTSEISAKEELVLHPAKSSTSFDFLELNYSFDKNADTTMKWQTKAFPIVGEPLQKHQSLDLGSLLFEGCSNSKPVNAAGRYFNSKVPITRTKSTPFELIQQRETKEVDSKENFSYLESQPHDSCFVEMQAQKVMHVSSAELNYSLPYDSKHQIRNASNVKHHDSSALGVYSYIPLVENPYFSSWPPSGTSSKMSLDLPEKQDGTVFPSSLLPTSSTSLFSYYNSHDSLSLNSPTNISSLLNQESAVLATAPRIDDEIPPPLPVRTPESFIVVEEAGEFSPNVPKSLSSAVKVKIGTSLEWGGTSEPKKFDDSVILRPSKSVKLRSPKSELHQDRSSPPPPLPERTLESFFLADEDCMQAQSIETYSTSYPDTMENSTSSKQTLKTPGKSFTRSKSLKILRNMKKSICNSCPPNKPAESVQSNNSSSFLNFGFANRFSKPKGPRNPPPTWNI
Kind of assay: Inhibition of recombinant human LYP using p-nitrophenyl phosphate as substrate preincubated for 10 mins followed by substrate addition and measured every minute for 10 mins by UV-VIS spectrophotometric analysis. The procedure, abridged: (§1)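 Recombinant PTP at PtpB 50 nM, LYP 169 nM, PTP-PEST 205 nM or PTP1B 38 nM, in 20 mM imidazole pH 7.0. Inhibitor (0.5–50 µM, DMSO ≤4% v/v) premixed with enzyme 10 min at 37 °C. Started with 10 mM pNPP. A410 each min for 10 min. Activity from 7 min minus 2 min. IC50 by linear regression. Triplicate.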

Assay [2] is described as follows: Selectivity index, ratio of IC50 for recombinant Yersinia enterocolitica YopH to IC50 for recombinant Mycobacterium tuberculosis PtpA.
A short description of assay [3]: Selectivity index, ratio of IC50 for recombinant human Ptp1B to IC50 for recombinant Mycobacterium tuberculosis PtpA. The procedure, abridged: (§2)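 Selectivity index calculated as IC50 for PtpB, LYP, PTP-PEST or PTP1B divided by IC50 for PtpA. Both IC50 values come from pNPP hydrolysis at 37 °C with 10 min enzyme–inhibitor premix and A410 readout, using 0.5–50 µM inhibitor.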

Assay [4] has as its target Tyrosine-protein phosphatase YopH (Yersinia enterocolitica, UniProt P15273). Kind of assay: Inhibition of recombinant Yersinia enterocolitica YopH using p-nitrophenyl phosphate as substrate preincubated for 10 mins followed by substrate addition and measured every minute for 10 mins by UV-VIS spectrophotometric analysis.
For assay [5], the target named is T2, Low molecular weight protein-tyrosine phosphatase A (Mycobacterium tuberculosis, UniProt P9WIA1).
T2 sequence (P9WIA1 whole entry): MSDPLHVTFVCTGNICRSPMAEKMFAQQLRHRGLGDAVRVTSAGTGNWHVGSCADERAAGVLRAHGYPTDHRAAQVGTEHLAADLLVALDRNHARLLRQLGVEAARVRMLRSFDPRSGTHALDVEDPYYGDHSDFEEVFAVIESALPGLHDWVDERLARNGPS
Briefly: Non-competitive inhibition of Mycobacterium tuberculosis PtpA using p-nitrophenyl phosphate as substrate by Michaelis-Menten plot analysis. The procedure, abridged: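 Mtb PtpA-catalysed pNPP hydrolysis with pNPP varied 0.2–20 mM at each of three inhibitor concentrations. Rates expressed as specific activity (µmol pNPP min-1 mg-1). Vmax and Km fitted to Michaelis–Menten equation. Ki from non-linear fits to competitive or non-competitive inhibition equation, at least three independent experiments.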

Assay [6] has as its target T3, Phosphotyrosine protein phosphatase (Mycobacterium tuberculosis, UniProt A0A045ISB3).
T3 sequence (A0A045ISB3 whole entry): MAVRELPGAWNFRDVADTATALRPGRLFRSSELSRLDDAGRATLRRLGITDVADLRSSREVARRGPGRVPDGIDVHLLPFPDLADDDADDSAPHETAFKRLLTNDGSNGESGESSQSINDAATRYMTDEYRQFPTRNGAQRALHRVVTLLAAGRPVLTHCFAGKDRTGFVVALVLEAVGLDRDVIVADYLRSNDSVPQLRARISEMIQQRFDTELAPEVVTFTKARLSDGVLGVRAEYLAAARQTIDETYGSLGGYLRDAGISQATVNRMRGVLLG
Kind of assay: Inhibition of recombinant Mycobacterium tuberculosis PtpB using p-nitrophenyl phosphate as substrate preincubated for 10 mins followed by substrate addition and measured every minute for 10 mins by UV-VIS spectrophotometric analysis. The procedure, abridged:
as §1

Assay [7] concerns the target T4, Low molecular weight protein-tyrosine phosphatase A (Mycobacterium tuberculosis) (UniProt P9WIA1).
T4 sequence (whole entry): T2 sequence (P9WIA1 whole entry)
Briefly: Inhibition of recombinant Mycobacterium tuberculosis PtpA at 25 uM using p-nitrophenyl phosphate as substrate preincubated for 10 mins followed by substrate addition and measured every minute for 10 mins by UV-VIS spectrophotometric analysis. The procedure, abridged: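 Single-point screen at 25 µM final (from 1 mM DMSO stock, 2.5% DMSO final). 50 nM recombinant Mtb PtpA in 20 mM imidazole pH 7.0, premixed with compound 10 min at 37 °C. Reaction started with 10 mM pNPP. A410 read each min for 10 min at 37 °C. Residual activity from absorbance difference 7 min minus 2 min versus no-inhibitor wells. Triplicate.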

Assay [8] can be described thus: Selectivity index, ratio of IC50 for recombinant human PTP-PEST to IC50 for recombinant Mycobacterium tuberculosis PtpA. The procedure, abridged: as §2
A short description of assay [9]: Selectivity index, ratio of IC50 for recombinant human LYP to IC50 for recombinant Mycobacterium tuberculosis PtpA. The procedure, abridged:
as §2

In assay [10] the test system is Mycobacterium tuberculosis. Kind of assay: Selectivity index, ratio of IC50 for recombinant Mycobacterium tuberculosis PtpB to IC50 for recombinant Mycobacterium tuberculosis PtpA. The procedure, abridged:
as §2

Assay [11] concerns the target T2, Low molecular weight protein-tyrosine phosphatase A. Briefly: Inhibition of recombinant Mycobacterium tuberculosis PtpA using p-nitrophenyl phosphate as substrate preincubated for 10 mins followed by substrate addition and measured every minute for 10 mins by UV-VIS spectrophotometric analysis. The procedure, abridged:
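Recombinant Mtb PtpA at 50 nM in 20 mM imidazole pH 7.0, premixed with inhibitor (0.5–50 µM, DMSO ≤4% v/v) 10 min at 37 °C. Started with 10 mM pNPP. A410 read each min for 10 min at 37 °C. Residual activity from 7 min minus 2 min absorbance versus no-inhibitor wells. IC50 by linear regression of % inhibition versus concentration. Triplicate, mean ± SD of three experiments.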

Bounds are passed on as bounds.

Chain of Tyrosine-protein phosphatase YopH (P15273 whole entry): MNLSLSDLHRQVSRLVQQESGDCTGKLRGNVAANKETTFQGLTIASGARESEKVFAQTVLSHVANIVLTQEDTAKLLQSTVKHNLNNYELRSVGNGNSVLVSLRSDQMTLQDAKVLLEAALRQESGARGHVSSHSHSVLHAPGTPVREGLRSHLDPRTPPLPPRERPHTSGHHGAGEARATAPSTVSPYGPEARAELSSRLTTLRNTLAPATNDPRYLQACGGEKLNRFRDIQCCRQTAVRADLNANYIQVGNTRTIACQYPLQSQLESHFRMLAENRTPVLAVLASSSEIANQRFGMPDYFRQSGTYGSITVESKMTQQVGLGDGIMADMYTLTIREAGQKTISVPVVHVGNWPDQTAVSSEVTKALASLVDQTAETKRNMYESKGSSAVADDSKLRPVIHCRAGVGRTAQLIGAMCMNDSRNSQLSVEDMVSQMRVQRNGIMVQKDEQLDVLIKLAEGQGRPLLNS

For the compound `FC(F)(F)c1ccc(Cl)c(-c2ccc(/C=N/NC(=S)Nc3cccc4ccccc34)o2)c1`, the IC50 is > 50 µM in assay [1], 2.6 µM in [4], 6.2 µM in assay [6] and 2.9 µM in assay [11]. Further, the Ratio IC50 in [2] is 0.9; in [3] it was 3.2; in assay [8], 5.4; in [9], > 10.3; in assay [10], 2.1. The compound further registered a Ki in assay [5] of 1.7 µM. In assay [7], the inhibition was determined as 86.7%.
Regarding `Cc1ccc(NC(=S)N/N=C/c2ccc(-c3cc(C(F)(F)F)ccc3Cl)o2)cc1`, the IC50 was > 50 µM in assay [1], 6.9 µM in assay [4], 30.3 µM in assay [6] and 9.1 µM in assay [11]. In addition, the Ratio IC50 in [2] is 0.8; in [3], 4.2; in [8], > 5.5; in [9], > 5.5; in assay [10] it was 3.3. For the same compound, in assay [7], the inhibition turned out to be 66%.
Take `S=C(N/N=C/c1ccc(-c2ccccc2)cc1)Nc1cccc2ccccc12`: the IC50 in assay [1] was > 50 µM; in [4], 6.5 µM; in assay [6] it was 17.6 µM; in assay [11], 7.4 µM. In addition, the Ratio IC50 in assay [2] is 0.9; in [3] it was > 6.8; in [8], > 6.8; in assay [9] it was > 6.8; in assay [10], 2.4. Besides, the affinity in assay [5], expressed as Ki, was 5.6 µM. In addition, in assay [7], the inhibition is 79.7%.
In the case of `O=[N+]([O-])c1ccc(/C=N/NC(=S)Nc2cccc3ccccc23)cc1`, the half-inhibitory concentration (IC50) in assay [1] is > 50 µM; in assay [4], 7.1 µM; in assay [6], 18.4 µM; in assay [11] it was 9.5 µM. Besides, the Ratio IC50 was 0.7 in assay [2]; 1.8 in assay [3]; > 5.3 in assay [8]; > 5.3 in assay [9]; 1.9 in [10]. Besides, in assay [5], the inhibition constant Ki was determined as 1.2 µM. Also, in [7], the inhibition was 77.7%.

Usually IC50 stands for the point on the concentration scale where inhibition reaches its midpoint. Broadly, the Ki is a measure of affinity in units of concentration, obtained from inhibition or displacement. The inhibition is the share of the control response that was lost under treatment.
